Source: PubChem BioAssay
Vif inh: HIV Vif self-association inhibitors, primary screen, imaging, HEK293T, single point. 340,000 compounds, 0.35% hits. HEK293T cells, Vif self-association by quenched fluorescence, 24 h. AID 602346, 2012. inhibition, % at 7.49 µM; in the data active means inhibition above about 50%, passing the limit was not always enough; inconclusive means no clear call, values can overlap the other calls; inactive means below about 31%
S100A4 MyoIIA: inhibitors of S100A4-myosin IIA peptide binding, primary screen, biochemical, fluorescence polarization, TAMRA-MyoIIA peptide | Protein S100-A4 (Homo sapiens), P26447 | inhibition, % at 10.7 µM | 360,000 compounds, 0.14% hits | AID 652163, 2013;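 active means mean inhibition of at least 70% across replicates, with every replicate also reaching that level; inconclusive means mean inhibition reaches 70% but some replicates fall short; inactive means mean inhibition below 70%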
Target sequence (P26447 whole entry, looked up): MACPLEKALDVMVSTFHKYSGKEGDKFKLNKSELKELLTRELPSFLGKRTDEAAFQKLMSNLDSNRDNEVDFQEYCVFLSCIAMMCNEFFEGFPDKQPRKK
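Test system: S100A4 monomer protein; Medium: HEPES pH 7.2 with CaCl2, KCl, NaCl, DTT, Triton; Probe or stimulus: TAMRA-labelled myosin IIA heavy-chain peptide probe, 5 nM; Doses: one dose per compound; Times: polarization read 5 min after assay mix addition, stable 5–60 min; Benchmarks: neutral control DMSO, positive control TFP.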
HIV Env fusion: inhibitors of HIV-1 Env-driven cell-cell fusion, primary screen, HeLa-JRFL effector, CEM21 target cells, luciferase. 360,000 compounds, 1.1% hits. AID 651610, 2012. inhibition, % at 12.3 µM;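 active means mean replicate inhibition score of at least 50 and every replicate individually at or above 50; inconclusive means only one of the two criteria met; inactive means mean below 50 and not all replicates reaching 50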;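 further: 0% = plate neutral controls and 100% = maraviroc near 300 nM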
FN deposit inh: inhibitors of fibronectin matrix deposition, primary screen, AH1F cells, Alexa488-fibronectin fluorescence, plate reader | inhibition, % at 12.6 µM | 350,000 compounds, 0.086% hits | AH1F fibroblasts, overnight;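 active means mean inhibition across replicates of 30% or more, regardless of how many single replicates reach that level; inconclusive means mean under 30% yet at least half of replicates reach 30%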;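 further: positive control wells lacked labelled fibronectin entirely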
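Material: AH1F fibroblasts assembling fluorescent fibronectin matrix; amount: 10000 AH1F cells/well; medium: DMEM, 2% serum; reagent: Alexa488-fibronectin, 24 nM final in well; dosing: single compound dose, delivered by pin transfer; incubation: 1 h adhesion, overnight exposure; detection: fluorescence after three HBSS washes, excitation 485 nm, emission 525 nm; measure: fibronectin deposition inhibition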
Ecoli rRNA inh: reduced GFP signal of wild-type E. coli, primary screen, bacterial rRNA inhibitor project, GFP/RFP fluorescence, OD600, single point; E. coli WT GFP vs humanized-ribosome RFP mutants, 24 h; hits give low values; DMSO median 0, no signal -100; GFP signal change (wild-type ribosome), % (concentration not given with the values); 350,000 compounds, 1.6% hits;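 active means significant combined selectivity score with lowered wild-type GFP, culture density cut under 30%, mutant RFP and density less affected; inactive means any of these conditions unmet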
miR-122 sensor: miR-122 Renilla sensor signal increase in Huh7, primary screen, miR-122 inhibitor project, cell-based, single point, plate reader. Huh7 miR-122 Renilla luciferase sensor, 48 h; neutral wells = 0, positive control = 100. AID 602342, 2012. 340,000 compounds, 0.3% hits. activation (reporter increase), % at 12.5 µM;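 active means mean replicate activation score at least 90 and every replicate individually at or above 90; inconclusive means only one of the two criteria met; inactive means neither criterion met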;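 further: higher luciferase means less miR-122 activity so hits act as miR-122 inhibitors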
An asterisk follows results filed as active; i = inactive; u = inconclusive; x = no result given; + = active, no number; [ ] = remark or other dose. An excerpt weighted towards active compounds, which were near 2.6% of everything screened.

SMILES	Vif inh	S100A4 MyoIIA	HIV Env fusion	FN deposit inh	Ecoli rRNA inh	miR-122 sensor
O=C(CCS(=O)(=O)c1ccccc1)Nc1ncc([N+](=O)[O-])s1	0	-3	12	7	-22*	0
C[C@@H]1CN([C@@H](C)CO)C(=O)c2cc(NC(=O)CCN3CCOCC3)ccc2O[C@H]1CN(C)Cc1ccc(Cl)c(Cl)c1	x	6	-21[16.7 µM]	x	-6	3[16.7 µM]
COCC(=O)N[C@H]1CC[C@@H](CC(=O)NCc2ccc(Cl)cc2)O[C@H]1CO	x	23	1[16.7 µM]	-22	6	x
S=C(NCC1CCCO1)N1CCN(c2nc(-c3ccc(Cl)cc3)cs2)CC1 (stereo unspecified)	-11	2	57*	x	-18	-7
CCCNC(=O)[C@H]1[C@H](CO)[C@H]2Cn3c(ccc(-c4ccccc4OC)c3=O)[C@H]2N1CC	x	5	x	x	1	-1[16.7 µM]
Cc1ccc(S(=O)(=O)N2C[C@H]3[C@H]4C(=O)N(c5ccccc5)C(=O)[C@H]4CC(=O)[C@H]3[C@@H]2c2ccc(Cl)cc2)cc1	-10	-2	x	4	x	-3
C[C@H]1CN([C@@H](C)CO)C(=O)c2cc(NC(=O)C3CCCCC3)ccc2O[C@@H]1CN(C)Cc1ccc(C(=O)O)cc1	x	-4	x	x	-2	-1[16.7 µM]
Cc1cc(C)c(C)c(S(=O)(=O)Nc2ccc(C(=O)N3CCCC3)cc2)c1C	3	-1	6	-10	-15	135*
OCCCn1c(-c2ccccc2)nc(=S)c2c1CCCC2	1	x	-93	0	x	-4
O=C(NC(=S)Nc1ccc2ncccc2c1)c1ccccc1	-3	-1	-28	-5	-21*	5
CC(C)CC#Cc1ccc([C@@H]2[C@@H](CO)N3C(=O)CN(C(=O)NC(C)C)C[C@H]23)cc1	x	x	x	x	-5	x
O=S(=O)(Cc1cc(NCc2ccccc2)nc(-c2ccccn2)n1)c1ccccc1	-1	-1	-38	3	-39*	x
CCOc1ccccc1NS(=O)(=O)c1ccc(Br)s1	16	2	x	x	-21*	22
Cc1noc(C)c1NC(=O)Nc1ccc2c(c1)C(=O)N([C@@H](C)CO)C[C@H](C)[C@@H](CN(C)C(=O)Nc1cccc3ccccc13)OCCCC[C@H](C)O2	x	x	6[16.7 µM]	-5	-2	0[16.7 µM]
S=C(NC1CCCC1)NC1CCCC1	53*	1	1	x	12	x
O=C(C[C@H]1CC[C@@H]2[C@H](COC[C@H](O)CN2Cc2cccc(C(F)(F)F)c2)O1)NCCc1ccncc1	x	6	1[16.7 µM]	-4	1	4[16.7 µM]
C[C@H](NC(=O)c1ncn2c1c(=O)[nH]c1ccc(Br)cc12)c1ccccc1	6	2	57*	2	21	2
CN(C)CC#Cc1ccc([C@@H]2[C@H]3CN(CC4CC4)CCCCN3[C@H]2CO)cc1	x	-7	x	x	13	13[16.7 µM]
C[C@@H]1CN([C@H](C)CO)C(=O)c2cc(NC(=O)Cn3cnnn3)ccc2O[C@@H]1CN(C)S(=O)(=O)c1ccccc1	x	-14	6[16.7 µM]	x	4	0[16.7 µM]
O=C(Cc1ccccc1)Nc1ncnc2c1C(c1ccccc1)c1c(ccc3ccccc13)O2 (stereo unspecified)	-1	-3	68*	-5	-2	-6
Cc1onc(-c2ccccc2)c1C(=O)Nc1ccc(Cl)cn1	0	-12	5	-7	-15	19
O=C(c1cccc(F)c1)N1CCC2(CC1)NCCc1[nH]cnc12	4	0	4	-8	12	-2
C[C@H](O)C#Cc1ccc2c(c1)O[C@H](CN(C)Cc1ccc(-c3ccccc3)cc1)[C@@H](C)CN([C@@H](C)CO)S2(=O)=O	x	-2	x	x	-4	-40[16.7 µM]
COc1ccc(S(=O)(=O)Nc2ccc3c(c2)CC(=O)N([C@@H](C)CO)C[C@H](C)[C@H](CN(C)S(=O)(=O)c2ccccc2)O3)cc1	x	x	66*[16.7 µM]	x	4	-5[16.7 µM]
O=C(NCCc1c[nH]c2ccccc12)/C(=C/c1cccnc1)NC(=O)c1cccs1	0	-2	-1	6	-28*	x
SMILES	Vif inh	S100A4 MyoIIA	HIV Env fusion	FN deposit inh	Ecoli rRNA inh	miR-122 sensor
CC(C)CCNc1c(-c2cccs2)nc2ccccn12	4	-4	15	20	-26*	0
Cc1nc2ccccc2c(=O)n1/N=C/c1cccs1	7	-3	-11	-6	-19*	-3
Cc1ccc(-c2nc3ncccc3o2)cc1NC(=O)c1ccco1	8	x	-38	32*	x	1
CC/C(=C/c1ccccc1)c1cccc2[nH]c3c(OC)cccc3c12	-3	-1	58*	0	17	x
C[C@H](CO)N1C[C@H](C)[C@H](CN(C)S(=O)(=O)c2ccc(F)cc2)Oc2ccc(NC(=O)Nc3cccc4ccccc34)cc2CC1=O	x	2	83*[16.7 µM]	x	1	-2[16.7 µM]
O=C(OCn1ncc(Cl)c(Cl)c1=O)c1ccccc1Cl	11	x	i	+	x	-61
C[C@@H]1CN([C@H](C)CO)C(=O)c2cccc(NC(=O)CCCCCC(=O)Nc3ccccc3N)c2O[C@H]1CN(C)C	x	1	x	x	0	x
O=Nc1c(O)c2ccccc2c2ccccc12	-5	1	81*	38*	-41	-29
CNC(=O)C[C@H]1CC[C@H]2[C@@H](COc3ccc(NC(=O)c4ccccc4Cl)cc3C(=O)N2C)O1	x	10	-25[16.7 µM]	x	x	2[16.7 µM]
O=S(=O)(c1cccc(-c2nnc(-c3ccc(Br)cc3)o2)c1)N1CCCCCC1	-1	x	60*	6	x	0
Nc1nc(Nc2ccccc2)nc(N2CCOCC2)c1[N+](=O)[O-]	2	x	x	x	x	-3
COc1ccc(OC)c(S(=O)(=O)N2CCC3(CC2)OCCN3S(=O)(=O)c2cccs2)c1	7	2	16	5	-11	107*
CCCN1[C@@H]2Cn3c(cccc3=O)[C@H]1[C@@H](C(=O)NC1Cc3ccccc3C1)[C@@H]2CO	x	3	x	x	3	x
CC1CC(NS(=O)(=O)c2cc3c4c(c2)CCN4C(=O)CC3)CC(C)(C)C1 (stereo unspecified)	-9	3	61*	1	-5	x
COCC(=O)Nc1ccc2c(c1)C(=O)N(C)C[C@@H](OC)[C@@H](C)CN(C)[C@@H](C)CO2	x	-2	-5[16.7 µM]	5	1	x
